Screening data: PubChem BioAssay, The Scripps Research Institute Molecular Screening Center
GAA850 FXN act – FXN promoter activators, primary screen, cell-based, luciferase luminescence, HEK293 lucGAA850; 360,000 compounds, 0.56% hits; activation, % at 6 µM; AID 540364, 2011; HEK293 lucGAA850 FXN promoter luciferase reporter, 24 h; percent of 10 µM SAHA response;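 active means activation above the average of all compounds screened plus 3 SD, cutoff fixed separately per campaign, cut at about 7.5% in these data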;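 further: 0% = DMSO wells and 100% = 10 µM SAHA wells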
HTR2A ag – mouse Htr2a agonists via beta-arrestin recruitment, primary screen, cell-based, luminescence. CHO-K1 mHTR2A beta-arrestin complementation; percent of 30 µM serotonin response. activation, % at 7.6 µM. AID 624169, 2012. 360,000 compounds, 0.66% hits. 5-hydroxytryptamine receptor 2A (Mus musculus), P35363;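 active means activation above a run cutoff, the mean activation of all tested compounds plus 3 SD, cut at about 14% in these data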;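 further: 0% = plate median of compound wells and 100% = 30 µM serotonin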
Target sequence (P35363 whole entry, looked up): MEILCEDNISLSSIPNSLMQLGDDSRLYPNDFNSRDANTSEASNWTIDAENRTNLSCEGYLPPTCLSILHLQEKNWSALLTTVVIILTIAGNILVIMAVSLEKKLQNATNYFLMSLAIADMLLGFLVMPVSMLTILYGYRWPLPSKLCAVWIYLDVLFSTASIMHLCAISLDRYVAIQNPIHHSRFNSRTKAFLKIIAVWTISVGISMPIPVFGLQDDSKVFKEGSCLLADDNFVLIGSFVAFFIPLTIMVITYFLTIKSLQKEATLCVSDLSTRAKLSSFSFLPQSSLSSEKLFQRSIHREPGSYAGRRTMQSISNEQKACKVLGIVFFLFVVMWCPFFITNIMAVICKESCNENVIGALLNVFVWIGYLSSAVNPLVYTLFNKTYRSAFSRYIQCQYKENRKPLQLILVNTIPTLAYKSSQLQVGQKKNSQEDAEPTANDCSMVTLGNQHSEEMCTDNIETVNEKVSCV
MC4R ag barr – MC4R agonists recruiting beta-arrestin, primary screen, cell-based, luminescence, agonist arm of biased-ligand search; Melanocortin receptor 4 (Homo sapiens), P32245; activation, % at 8.9 µM; U2OS MC4R beta-arrestin complementation; percent of melanotan II response, DMSO zero; 360,000 compounds, 0.98% hits;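 active means activation above a per-plate cutoff, the mean activation of sample wells on that plate plus 3 SD, cut at about 8% in these data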
MC4R antag cAMP – MC4R antagonists of cAMP signaling, primary screen, cell-based, TR-FRET, antagonist arm of biased-ligand search; 360,000 compounds, 0.48% hits; inhibition, % at 6.5 µM; MC4R-expressing cells, MTII-stimulated cAMP, LANCE TR-FRET; Melanocortin receptor 4 (Homo sapiens), P32245;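 active means inhibition above its plate's cutoff, the mean of tested wells on that plate plus 3 SD, cut at about 29% in these data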;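 further: 0% = Melanotan II alone and 100% = Melanotan II plus saturating MCL0020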
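Material: U2OS-MC4R stable cell line | Reagent: Melanotan II challenge after compound preincubation | Doses: One concentration, 6.5 µM nominal | Incubation: 30-min compound preincubation, 1-h Melanotan II challenge, 1-h detection, room temperature | Signal: TR-FRET cAMP assay | Replicates: One well per compound, no replicates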
AHR activator – AHR activators, primary screen, cell-based, luminescence, luciferase reporter, human; AHR-responsive luciferase reporter cells; activation, % at 5 µM; 320,000 compounds, 2.5% hits; AID 2796, 2010; in the data active means activation above about 47%;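 further: 0% = vehicle wells and 100% = reference agonist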
The depositor's hits bear a star; x = not tested or not shown. Shown are actives, neighbours in structure and some others; about 4.7% of the full set was active somewhere.

SMILES	GAA850 FXN act	HTR2A ag	MC4R ag barr	MC4R antag cAMP	AHR activator
Nc1cc(Cl)nc(N/N=C/c2ccccc2[N+](=O)[O-])n1	5	-2	-2	-3	52*
COc1cc(/C=C2\CCC(C3CCCC3)C2=O)ccc1OC(C)C (centres undefined)	0	3	1	25	3
Cc1ccc(NC(=O)CCCCCN2C(=O)[C@@H]3Cc4ccccc4CN3C2=O)cc1	1	-6	-2	7	-3
O=C(c1ccccc1)c1c2c(cc3sc4ccccc4[n+]13)-c1cccc3cccc-2c13	-10	8	26*	-25	54*
O=C(c1cc(C2CC2)nn1-c1ccccc1)N1CCN(S(=O)(=O)c2c(F)cccc2F)CC1	-1	-8	1	10	1
N=c1oc2ccccc2cc1-c1nc(-c2ccccc2)cs1	3	-2	7	1	59*
CCOC(=O)Nc1ccc(Oc2ccccc2)cc1	7	2	-1	-4	1
C=CCn1c(=O)c(C(=O)Nc2ccccc2C)c(O)c2ccccc21	4	5	2	0	x
O=C(NNC(=O)c1sccc1-n1cccc1)Nc1ccc(F)cc1	-1	1	-4	0	62*
Cc1cc(N2CCOCC2)n2nc(-c3cccc(F)c3)cc2n1	0	-1	-1	-5	41
COCc1cc(C)nc2sc(C(=O)OC(C)C)c(N)c12	5	7	0	-10	72*
C/C(=N\NC(=O)c1cccc(N/N=C(\C)c2ccncc2)c1)c1ccncc1	2	-6	-1	-11	67*
NNc1nc(Nc2ccccc2)nc(Nc2ccccc2)n1	2	-4	3	21	81*
COc1ccccc1NS(=O)(=O)c1cccc(C(=O)N/N=C(/C)c2ccc(-n3ccnc3)cc2)c1	0	-1	0	6	x
Cc1nc2ccccc2n1/N=C/c1cccnc1	-2	-1	-1	1	14
CC(C)N1CCc2c(sc(NC(=O)c3ccc4ccccc4c3)c2C(N)=O)C1	3	0	-1	7	6
Cc1cc(N)n2ncc(-c3ccccc3)c2n1	3	-3	0	-9	61*
O=C(NCc1cccnc1)NC1(c2ccccc2)CC1	-1	20*	2	-1	-1
C[C@H](CO)N1C[C@H](C)[C@@H](CN(C)S(C)(=O)=O)Oc2ccc(NC(=O)CCC(F)(F)F)cc2C1=O	0	3	0	1	-2
Cc1ccc(-c2nc(N/N=C/c3cccnc3)c3ccccc3n2)cc1	-1	4	1	8	62*
O=C(Nc1ccon1)c1cccc(S(=O)(=O)N2CCCCC2)c1	-1	6	0	5	11
O=C(Nc1ccccc1Cl)C1CCCN(S(=O)(=O)c2cccc3cccnc23)C1 (centres undefined)	0	-2	1	2	-2
CCn1c(SCC(=O)N2CC(C)OC(C)C2)nc2c([nH]c3ccccc32)c1=O (centres undefined)	2	-3	-1	4	50*
COc1cccc(-c2noc(-c3ccc(Cl)nc3)n2)c1	5	6	8.7*	-10	54*
CC1CC(C)CN(CC(=O)Nc2cc(S(=O)(=O)N3CCOCC3)ccc2N2CCCC2)C1 (centres undefined)	2	1	-1	-1	-1
SMILES	GAA850 FXN act	HTR2A ag	MC4R ag barr	MC4R antag cAMP	AHR activator
COc1cccc(/C=N/Nc2ncnc3c2[nH]c2ccc(C)cc23)c1OC	7	6	1	12	62*
C/C(=N\NC(=O)CC1N=C(Cc2ccccc2)NNC1=O)c1ccncc1 (centres undefined)	-2	12	-1	1	57*
COc1ccc(-c2nc(-c3ccccc3)c(-c3cccs3)[nH]2)cc1OC	-3	8	2	17	81*
CC1=[N+](CC(=O)c2ccccc2)CCn2cccc21	1	0	-2	-7	47*
COc1ccccc1Nc1nnc(SCC(=O)c2c(N)n(C3CC3)c(=O)[nH]c2=O)s1	-1	1	-1	-1	1
O=C1Nc2ccccc2S/C1=C/Nc1cccc(Cl)c1	3	-6	13*	-4	42
COc1ccc(C(=O)NNC2=Nc3cccc4cccc2c34)cc1	-1	-2	9.0*	-5	39
COc1cc(NC(=O)c2ccc(-c3cn[nH]c3)c3ccoc23)cc(OC)c1OC	-1	4	-2	10	x
COc1ccc(C(=O)N/N=C\c2ccc(OC)c(COc3ccccc3Br)c2)c(OC)c1	-6	4	1	3	48*
CN(c1ccccc1)S(=O)(=O)c1cccc(C(=O)NCCCN2CCCC2=O)c1	1	-8	0	2	-2
Cc1ccc2nc(SCC(=O)NCc3cccs3)[nH]c2c1	0	-4	-1	1	49*
CCOC(=O)C(C(=O)OCC)N(C#N)c1nc(SC)nc(N(C)C)n1	-1	-1	0	9	62*
Cc1ccc(Nc2nc(Cl)nc(NC(C)(C)C)n2)cc1	5	-3	1	-3	10
COc1ccc(C(=O)CNc2ccccc2CO)cc1	2	-5	-1	10	10
Cn1c(=O)c2c(ncn2CC(=O)N/N=C/C=C/c2ccccc2[N+](=O)[O-])n(C)c1=O	x	x	x	x	61*
Cn1c(=O)c2cc(NC(=O)NCCc3ccccc3)ccc2n1Cc1ccc(F)cc1	-1	-2	-2	-6	x
S=c1[nH]c(-c2ccccc2)cn1/N=C/c1cccs1	0	2	2	9	67*
COc1ccccc1CNC(=O)CCC(=O)N1Cc2cccc(OC)c2Oc2ncccc21	-1	1	-2	15	2
CC(C)CCNC(=O)C(=O)Nc1ccc2c(c1)N(S(=O)(=O)c1cccs1)CCC2	0	-7	-1	-28	8
C[C@H](CO)N1C[C@H](C)[C@@H](CN(C)Cc2ccc(C(=O)O)cc2)Oc2ccc(NS(C)(=O)=O)cc2C1=O	5	7	1	7	0
Cc1ccc(/C=N/NC(=O)c2c[nH]c3ccccc23)s1	6	7	0	2	50*
COc1ccc(/C=N/Nc2nc(-c3cccnc3)nc3ccccc23)c(OC)c1	-1	-2	1	4	51*
CC1CCN(c2nc(-c3cccnc3)nc3scc(-c4ccccc4)c23)CC1	0	1	1	11	15
OCCN1CCN(C2CCC(c3ccc(F)cc3)c3ccc(F)cc32)CC1 (centres undefined)	0	-10	9.0*	6	-2
COc1ccc(C)cc1NC(=O)c1nn(C)cc1Br	-1	3	1	12	60*
C[C@H]1COC(=O)[C@H](Cc2ccc(F)cc2)C/C=C\C[C@@H](CC(=O)N(CCO)Cc2ccccc2)C(=O)N1	-1	3	-1	10	-1
CN(C)CCCNc1cc(C(C)(C)C)nc2c(-c3ccc(Cl)cc3)cnn12	4	-9	8.3*	0	3
